In the array DNA melting data of Ke et al. (doi:10.1101/2024.01.08.574731) one finds folding enthalpy and Tm data, which are given here for 76 sequences.

Data set [1] is described as follows: folding enthalpy; higher = less favourable; fluorescence melt of hairpins on a sequencing array, two-state fit. Particulars: sodium 0.088 M. The method in brief: (§1)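 Melting temperature and folding enthalpy were obtained by bootstrapped two-state fitting. Fits used Cy3 fluorescence of library hairpins with annealed Cy3 and quencher oligos on a sequenced MiSeq flow cell, imaged in 50 mM Na-HEPES pH 8.0, 25 mM NaCl in 2.5 °C steps up to 60 °C and normalised to pre-quench Cy3 and control constructs. Four replicates were combined by inverse-variance weighting, and fitted temperatures were raised by 9.35 °C to match UV melts.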

Data set [2] can be described thus: melting temperature; fluorescence melt of hairpins on a sequencing array, two-state fit, raised by 9.35 °C to match UV melts. The conditions noted are these: sodium 0.088 M. An outline of the steps:
as §1

Regarding GATCTCCACGAGATC ((((((...)))))), the folding enthalpy in data set [1] was -42 kcal/mol. Further, the Tm in data set [2] is 53.6 °C.
For GATCTCCATCGAGATC ((((((....)))))), in that order: -34.4 kcal/mol and 50.7 °C.
For GATCTCCATGAGATC ((((((...)))))), in that order: -42.1 kcal/mol and 53.3 °C.
For GATCTCCCATGAGATC ((((((....)))))) the same measures were -34.4 kcal/mol and 51.6 °C.
Take GATCTCCCCCGAGATC ((((((....)))))): in data set [1], the folding enthalpy is -36 kcal/mol. In addition, in data set [2], the Tm came to 51.5 °C.
For GATCTCCCGAGAGATC ((((((....)))))) the same measures were -38.6 kcal/mol and 52.7 °C.
For the sequence GATCTCCCTGAGATC ((((((...)))))), the folding enthalpy in data set [1] is -34.7 kcal/mol. The Tm in data set [2] turned out to be 55.3 °C.
For GATCTCCGAAAGGAAATC (((.(((....))).))) the same measures were -25.1 kcal/mol and 34.2 °C.
For GATCTCCGAAGAGATC ((((((....)))))) the same measures were -40.6 kcal/mol and 54 °C.
In the case of GATCTCCGAGAGATC ((((((...)))))), the folding enthalpy in data set [1] is -35.2 kcal/mol. In data set [2], the Tm is 51 °C.
For GATCTCCTAAGAGATC ((((((....)))))) the same measures were -42.6 kcal/mol and 53.6 °C.
For GATCTCCTAGAGATC ((((((...)))))), in that order: -35.1 kcal/mol and 53 °C.
GATCTCCTCTGAGATC ((((((....)))))): the folding enthalpy in data set [1] was -31.3 kcal/mol. In addition, the Tm in data set [2] came out at 51.8 °C.
For GATCTCGAACGAGATC ((((((....)))))) the same measures were -40.8 kcal/mol and 60.2 °C.
For GATCTCGAATGAGATC ((((((....)))))) the same measures were -39.5 kcal/mol and 57.5 °C.
For GATCTCGATAGAGATC ((((((....)))))) the same measures were -36 kcal/mol and 66.8 °C.
On to GATCTCGCAGGAGATC ((((((....)))))), for which the folding enthalpy in data set [1] was -50.6 kcal/mol. Further, in data set [2], the Tm came out at 57.5 °C.
For GATCTCGCCGGAGATC ((((((....)))))), in that order: -35.5 kcal/mol and 54.4 °C.
For GATCTCGCGAGAGATC ((((((....)))))) the same measures were -42.1 kcal/mol and 64.2 °C.
For GATCTCGGAAACGGGATC ((((.((....)).)))), in that order: -35 kcal/mol and 51.3 °C.
On to GATCTCGGCGGAGATC ((((((....)))))), for which the folding enthalpy in data set [1] is -48.8 kcal/mol. Further, the Tm in data set [2] is 55.4 °C.
For the sequence GATCTCGGGTGAGATC ((((((....)))))), the folding enthalpy in data set [1] is -30 kcal/mol. Also, the Tm in data set [2] was found to be 52.2 °C.
For GATCTCGTTGAGATC ((((((...)))))), in that order: -37.8 kcal/mol and 54.9 °C.
For GATCTCTACCGAGATC ((((((....)))))) the same measures were -37.1 kcal/mol and 51.7 °C.
As for GATCTCTAGGGAGATC ((((((....)))))), the folding enthalpy in data set [1] is -39.7 kcal/mol. For the same sequence, the Tm in data set [2] came to 53.1 °C.
With GATCTCTATGAGATC ((((((...)))))), the folding enthalpy in data set [1] was -31.3 kcal/mol. Further, in data set [2], the Tm is 54.6 °C.
For the sequence GATCTCTCGTGAGATC ((((((....)))))), the folding enthalpy in data set [1] was -40 kcal/mol. Besides, the Tm in data set [2] amounted to 52.5 °C.
For GATCTCTGAAGAGATC ((((((....)))))), in that order: -35.2 kcal/mol and 54.2 °C.
For GATCTCTGCGGAGATC ((((((....)))))), in that order: -43.7 kcal/mol and 55.9 °C.
Consider GATCTCTGGCGAGATC ((((((....)))))), for which the folding enthalpy in data set [1] was -33.6 kcal/mol. In addition, the Tm in data set [2] stood at 51.6 °C.
In the case of GATCTCTGGGGAGATC ((((((....)))))), in data set [1], the folding enthalpy is -41.2 kcal/mol. The Tm in data set [2] worked out at 56.4 °C.
Take GATCTCTGGTGAGATC ((((((....)))))): the folding enthalpy in data set [1] was -34.1 kcal/mol. Also, the Tm in data set [2] is 52.4 °C.
For GATCTCTGTAGAGATC ((((((....)))))) the same measures were -44.1 kcal/mol and 56.5 °C.
For GATCTCTTAAGAGATC ((((((....)))))) the same measures were -37.3 kcal/mol and 54.2 °C.
For GATCTCTTTGAGATC ((((((...)))))) the same measures were -32.1 kcal/mol and 55.8 °C.
On to GATCTGAACCCAGATC ((((((....)))))), for which the folding enthalpy in data set [1] was -28.8 kcal/mol. The Tm in data set [2] was 46.1 °C.
For GATCTGAAGCAGATC ((((((...)))))), in that order: -27.9 kcal/mol and 45.7 °C.
For GATCTGAAGCCAGATC ((((((....)))))), in data set [1], the folding enthalpy was -33.2 kcal/mol. For the same sequence, in data set [2], the Tm came to 45.5 °C.
For GATCTGAAGGCAGATC ((((((....)))))), in that order: -41.9 kcal/mol and 45.3 °C.
For GATCTGAATACAGATC ((((((....)))))) the same measures were -39.7 kcal/mol and 47.7 °C.
For GATCTGACTGCAGATC ((((((....)))))) the same measures were -23.7 kcal/mol and 47 °C.
Regarding GATCTGAGAGCAGATC ((((((....)))))), the folding enthalpy in data set [1] is -37.2 kcal/mol. Also, in data set [2], the Tm amounted to 46.1 °C.
For GATCTGAGATCAGATC ((((((....)))))), in that order: -36.1 kcal/mol and 49.2 °C.
As to GATCTGAGCCAGATC ((((((...)))))), the folding enthalpy in data set [1] was -41.7 kcal/mol. Besides, the Tm in data set [2] worked out at 47 °C.
For GATCTGAGTACAGATC ((((((....)))))), in that order: -30.9 kcal/mol and 49.6 °C.
For GATCTGAGTGCAGATC ((((((....)))))), in that order: -31.1 kcal/mol and 49.2 °C.
For GATCTGATAGCAGATC ((((((....)))))) the same measures were -34.4 kcal/mol and 46.8 °C.
Take GATCTGATCCAGATC ((((((...)))))): in data set [1], the folding enthalpy was -35.2 kcal/mol. Moreover, the Tm in data set [2] is 47.6 °C.
For GATCTGATCCCAGATC ((((((....)))))) the same measures were -27.2 kcal/mol and 47 °C.
For GATCTGATCTCAGATC ((((((....)))))), the folding enthalpy in data set [1] was -37.1 kcal/mol. For the same sequence, in data set [2], the Tm turned out to be 51.1 °C.
Turning to GATCTGATGCCAGATC ((((((....)))))), in data set [1], the folding enthalpy is -33.4 kcal/mol. The Tm in data set [2] stood at 47.5 °C.
For GATCTGATTCAGATC ((((((...)))))), in that order: -35.8 kcal/mol and 48.7 °C.
For GATCTGCAAACAGATC ((((((....)))))) the same measures were -35.9 kcal/mol and 48.5 °C.
For GATCTGCAACAGATC ((((((...)))))) the same measures were -28.8 kcal/mol and 46.3 °C.
For the sequence GATCTGCACGCAGATC ((((((....)))))), the folding enthalpy in data set [1] was -33.1 kcal/mol. For the same sequence, the Tm in data set [2] turned out to be 58.8 °C.
For GATCTGCAGGCAGATC ((((((....)))))) the same measures were -32.7 kcal/mol and 60.2 °C.
For GATCTGCATACAGATC ((((((....)))))), in that order: -43.2 kcal/mol and 52.1 °C.
As to GATCTGCATGCAGATC ((((((....)))))), in data set [1], the folding enthalpy is -46.5 kcal/mol. Also, the Tm in data set [2] was 62.4 °C.
For GATCTGCCAACAGATC ((((((....)))))), in that order: -38.3 kcal/mol and 50 °C.
For GATCTGCCGCAGATC ((((((...)))))), in that order: -41.5 kcal/mol and 48.1 °C.
In the case of GATCTGCCGGCAGATC ((((((....)))))), the folding enthalpy in data set [1] is -53.3 kcal/mol. Besides, in data set [2], the Tm was found to be 62.3 °C.
For GATCTGCCTCAGATC ((((((...)))))), in that order: -29.1 kcal/mol and 48.7 °C.
For GATCTGCGAACAGATC ((((((....)))))), in data set [1], the folding enthalpy is -33.5 kcal/mol. The Tm in data set [2] turned out to be 49.4 °C.
For GATCTGCGATCAGATC ((((((....)))))), in that order: -33.9 kcal/mol and 47.1 °C.
For GATCTGCGCGCAGATC ((((((....)))))), in that order: -50.8 kcal/mol and 66.7 °C.
For GATCTGCGGCCAGATC ((((((....)))))), in that order: -27.4 kcal/mol and 48.6 °C.
Take GATCTGCGTCCAGATC ((((((....)))))): the folding enthalpy in data set [1] is -30.1 kcal/mol. In addition, the Tm in data set [2] came to 48.3 °C.
For GATCTGCTCTCAGATC ((((((....)))))) the same measures were -36.6 kcal/mol and 48.4 °C.
With GATCTGGAATCAGATC ((((((....)))))), in data set [1], the folding enthalpy is -40.5 kcal/mol. Besides, the Tm in data set [2] was 54.3 °C.
For GATCTGGACACAGATC ((((((....)))))) the same measures were -38.8 kcal/mol and 58.5 °C.
For GATCTGGACCAGATC ((((((...)))))) the same measures were -39.7 kcal/mol and 49.9 °C.
For the sequence GATCTGGACCCAGATC ((((((....)))))), in data set [1], the folding enthalpy was -43.8 kcal/mol. Further, in data set [2], the Tm stood at 53 °C.
For GATCTGGACGCAGATC ((((((....)))))) the same measures were -47 kcal/mol and 51.3 °C.
For GATCTGGAGCCAGATC ((((((....)))))), in that order: -37.6 kcal/mol and 49.5 °C.
With GATCTGGATTCAGATC ((((((....)))))), in data set [1], the folding enthalpy was -39.3 kcal/mol. In data set [2], the Tm worked out at 48.6 °C.
Regarding GATCTGGCCGCAGATC ((((((....)))))), the folding enthalpy in data set [1] is -36 kcal/mol. In addition, the Tm in data set [2] came out at 52.3 °C.
